Measured values: PubChem BioAssay
Calls of active or inactive are those of the source.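 Rule for the calls, unless noted: active = viability loss from added drug above about 55%, and viability with drug at most 40%, in both replicates (limit read from the data, passing the limit was not always enough); inconclusive = both conditions met in only one replicate; inactive = neither replicate meets both conditions.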

Columns and labels:
[1] = SK-BR-3 cell growth inhibitors, pilot screen, 24 h, human (AID 572;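 active = viability at or below 10% of carrier control in both of two separate runs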;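 note: compound exposure lasted between 18 and 24 h rather than exactly 24 h; 100% = carrier-treated control wells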); settings: SK-BR-3 viability, CellTiter-Glo luminescence, at 10 µM, stronger effect = lower value
[2] = growth inhibitors of H69AR lung tumor, primary screen, human, duplicate replicates (AID 580;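 active = viability at or under a set limit in both replicates, limit being median viability minus 3 SD, cut at about 48% in these data, passing the limit was not always enough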;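 note: 100% = mean luminescence of untreated wells and 0% = no signal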); settings: H69AR lung tumor cells viability, ATP luminescence, 72 h; at 10 µM; stronger effect = lower value
[3] = reversal of MRP1-mediated doxorubicin resistance, pilot screen, H69AR cells, doxorubicin co-treatment (AID 601); settings: CellTiter-Glo, 72 h, at 10 µM; for differential viability (reversal): stronger effect = higher value
[4] = 384-well plate pilot, post-Golgi transport modulator project, inhibition of yeast transport mutant growth (AID 636; in the data active = inhibition above about 31%); settings: absorbance 615 nm, about 18 h, stronger effect = higher value
[5] = growth suppression of yeast trafficking mutant, preliminary HTS, modulators of trafficking downstream of Golgi apparatus project, 1536-format plate, OD 615 nm (AID 637; in the data active = inhibition above about 30%); settings: yeast transport mutant growth, absorbance 615 nm, 18 h; stronger effect = higher value
[6] = HUVEC growth inhibition – cell-based, human, primary screen (AID 575;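 active = viability at or below 30% in both replicate assays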;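 note: 100% = median of untreated cell wells with 0.1% DMSO on each plate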); settings: HUVEC proliferation, CellTiter-Glo luminescence, 72 h; at 10 µM; stronger effect = lower value
Summary of the method: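 Timing: 72 h treatment at 37 °C; material: HUVEC primary cells; technique: CellTiter-Glo luminescence measuring cellular ATP; controls: vehicle and MePR control wells; measure: percent of median DMSO-control luminescence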

[7] = H69AR cells + 2 uM doxorubicin, measured here: viability with 2 uM doxorubicin, stronger effect = lower value
[8] = H69AR cells, compound alone cytotoxicity

Row | Compound | viability [1] | viability [2] | differential viability (reversal) ([3]; H69AR cells + 2 uM doxorubicin) | viability [3, 7] | viability [3, 8] | inhibition [4] | inhibition [5] | viability [6]
1 | Clc1ccc(C2=Nn3c(nnc3-c3n[nH]c4c3CCC4)SC2)cc1Cl | 102% (inactive) | 9% (active) | -12.1% (inactive) | 21.1% | 9% | -6.58% (inactive) | 6.77% (inactive) | –
2 | COc1ccc(-n2cc(-c3ccccc3)c3c(N4CCN(CCO)CC4)ncnc32)cc1 | 100% (inactive) | 56.2% (inactive) | 10.5% (inactive) | 45.7% | 56.2% | -6.13% (inactive) | 0.48% (inactive) | –
3 | O=C(Nc1ccc2nn(-c3ccccc3)nc2c1)c1ccc(Br)o1 | 67.5% (inactive) | 9.49% (active) | -0.29% (inactive) | 9.78% | 9.49% | -7.43% (inactive) | -10.3% (inactive) | –
4 | CO[C@H]1C[C@@H]2CC[C@@H](C)[C@@](O)(O2)C(=O)C(=O)N2CCCC[C@H]2C(=O)O[C@H]([C@H](C)C[C@@H]2CC[C@@H](O)[C@H](OC)C2)CC(=O)[C@H](C)C=C(C)[C@@H](O)[C@@H](OC)C(=O)[C@H](C)C[C@H](C)C=CC=CC=C1C | 113% (inactive) | 67.1% (inactive) | 1.46% (inactive) | 65.7% | 67.1% | 93.6% (active) | 82.2% (active) | –
5 | Fc1ccc(C(c2ccc(F)cc2)N2CCN(C/C=C/c3ccccc3)CC2)cc1 | 89% (inactive) | 76.7% (inactive) | -5.65% (inactive) | 82.3% | 76.7% | 3.38% (inactive) | -1.17% (inactive) | –
6 | Cc1nnc(NCc2n[nH]c(=O)c3ccccc23)c2ccccc12 | 72% (inactive) | 67.1% (inactive) | -14.8% (inactive) | 81.9% | 67.1% | -3.38% (inactive) | 1.64% (inactive) | –
7 | CCN(CC)S(=O)(=O)c1ccc2[nH]cc(C(=O)NCCC3=CCCCC3)c(=O)c2c1 | 138% (inactive) | 3.36% (active) | -40.9% (inactive) | 44.3% | 3.36% | -6.4% (inactive) | -0.65% (inactive) | –
8 | O=C(Nc1ccc2oc(Cc3ccc(Cl)cc3)nc2c1)c1cccnc1 | 103% (inactive) | 37.9% (active) | -41.5% (inactive) | 79.4% | 37.9% | -1.73% (inactive) | -0.55% (inactive) | –
9 | COc1cc2c(C#N)c(N3CCN(c4ccccc4OC)CC3)nc(N)c2c(N)n1 | 110% (inactive) | 67.8% (inactive) | 4.45% (inactive) | 63.3% | 67.8% | -0.26% (inactive) | 5.9% (inactive) | –
10 | N#Cc1ccccc1Cn1c(=O)n(Cc2ccc(C(=O)NCc3ccco3)cc2)c(=O)c2ccccc21 | 73% (inactive) | 11% (active) | -8.33% (inactive) | 19.4% | 11% | -1.82% (inactive) | -7.21% (inactive) | –
11 | Cc1ccc(Cl)cc1N1CCN(C(=O)c2cn(C)c(=O)c3c2c2ccccc2n3C)CC1 | 94% (inactive) | 3.07% (active) | -28.7% (inactive) | 31.8% | 3.07% | -1.73% (inactive) | 4.73% (inactive) | –
12 | O=C(O)c1ccc2c3c(ncnc13)-c1ccccc1C2=O | 60.5% (inactive) | 80.3% (inactive) | -19.5% (inactive) | 99.8% | 80.3% | 5.51% (inactive) | 1.67% (inactive) | –
13 | COc1ccccc1NC(=O)c1oc2ccccc2c1NC(=O)c1cc(OC)c(OC)c(OC)c1 | 56.5% (inactive) | 16.9% (active) | -18.4% (inactive) | 35.3% | 16.9% | -3.33% (inactive) | -2.1% (inactive) | –
14 | Oc1ccc(/C=C/c2cc(O)cc(O)c2)cc1 | 115% (inactive) | 76.9% (inactive) | -11.7% (inactive) | 88.6% | 76.9% | 0.13% (inactive) | -5.17% (inactive) | –
15 | C(=C\c1ccccc1)/CN1CCN(C(c2ccccc2)c2ccccc2)CC1 | 90% (inactive) | 71% (inactive) | -2.73% (inactive) | 73.7% | 71% | 1.43% (inactive) | -3% (inactive) | –
16 | Oc1cccc(Nc2nc(NCC3CCCO3)c3ccccc3n2)c1 (stereo not drawn) | 73% (inactive) | 22.1% (active) | -19.3% (inactive) | 41.4% | 22.1% | -5% (inactive) | 3.17% (inactive) | –
17 | CCCCn1c(SCc2ccc(Cl)cc2)nc2c1c(=O)[nH]c(=O)n2C | 80% (inactive) | 76.7% (inactive) | 6.03% (inactive) | 70.7% | 76.7% | -4% (inactive) | 0.73% (inactive) | –
18 | Cc1cc(C)c2ccc(N)nc2c1O | 87.5% (inactive) | 21.4% (active) | -7.52% (inactive) | 28.9% | 21.4% | -1.43% (inactive) | -1.48% (inactive) | –
19 | COc1cccc(CN2C(=O)C3(C(C#N)=C(N)OC4=C3C(=O)CCC4)c3ccccc32)c1 (stereo not drawn) | 104% (inactive) | – | -2.01% (inactive) | 12.6% | 10.6% | 84.2% (active) | 51.6% (active) | –
20 | CN1CCN(C2=Nc3cc(Cl)ccc3Nc3ccccc32)CC1 | 94% (inactive) | 68% (inactive) | 17% (inactive) | 51% | 68% | 1.82% (inactive) | 3.67% (inactive) | –
21 | Cc1cccn2c(=O)c3cc(C(=O)NC4CCCC4)c(=N)n(C4CCCC4)c3nc12 | 107% (inactive) | 27.6% (active) | 15.5% (inactive) | 12.1% | 27.6% | -8.49% (inactive) | 0.81% (inactive) | –
22 | COc1ccc(Cl)cc1N1CCN(CCNC(=O)Nc2ccccc2C)CC1 | 85% (inactive) | – | -22.7% (inactive) | 71.4% | 48.7% | -4.93% (inactive) | 4.91% (inactive) | –

Row | Compound | viability [1] | viability [2] | differential viability (reversal) ([3]; H69AR cells + 2 uM doxorubicin) | viability [3, 7] | viability [3, 8] | inhibition [4] | inhibition [5] | viability [6]
23 | CCOC(=O)c1nn(-c2sc(C(=O)OC)c(C)c2C(=O)OC)cc1O | – | 85.1% (inactive) | 3.34% (inactive) | 81.7% | 85.1% | -1.82% (inactive) | 3.33% (inactive) | 105% (inactive)
24 | C[C@]12CC[C@@H]3c4ccc(OC(=O)c5ccccc5)cc4CC[C@H]3[C@@H]1CC[C@@H]2O | 78% (inactive) | – | -9.02% (inactive) | 48% | 39% | 2.73% (inactive) | 32% (active) | –
25 | CC(C)Cn1c2c(c(O)c(C(=O)Nc3ncccc3O)c1=O)CCCC2 | 91% (inactive) | – | -10.7% (inactive) | 63.1% | 52.4% | -2% (inactive) | -2.91% (inactive) | –
26 | C=C(CC)C(=O)c1ccc(OCC(=O)O)c(Cl)c1Cl | 86% (inactive) | – | 0.86% (inactive) | 48.5% | 49.4% | -2.47% (inactive) | -0.5% (inactive) | –
27 | O=C(NC1CC1)c1cccc(Nc2ccc(-c3ccc4c(c3)OCCO4)nn2)c1 | 76% (inactive) | – | -12% (inactive) | 61.2% | 49.1% | -0.81% (inactive) | -5.82% (inactive) | –
28 | CCOC(=O)N1CCC(N(C(=O)Nc2ccc(Cl)c(Cl)c2)C(C)CC)CC1 (stereo not drawn) | – | 97.7% (inactive) | 4.27% (inactive) | 93.4% | 97.7% | -2.63% (inactive) | 0.79% (inactive) | 79.3% (inactive)
29 | CSc1ccccc1NC(=O)CN(Cc1ccccc1)S(C)(=O)=O | – | 93.1% (inactive) | 7.95% (inactive) | 85.2% | 93.1% | -0.78% (inactive) | 10.6% (inactive) | 82.7% (inactive)
30 | CN1CCCC(OC(=O)c2ccc3c(c2)OCCO3)C1 (stereo not drawn) | – | 106% (inactive) | 19.1% (inactive) | 86.7% | 106% | -4.4% (inactive) | -2.06% (inactive) | 103% (inactive)
31 | O=C(C1CC2CCC1C2)N1CCN(Cc2ccc3c(c2)OCO3)CC1 (stereo not drawn) | – | 99.2% (inactive) | 13.9% (inactive) | 85.3% | 99.2% | -4.68% (inactive) | 3.33% (inactive) | 103% (inactive)
32 | Cc1ccc(-c2nnn(CC(=O)N(CC(=O)NCC3CCCO3)c3ccccc3)n2)o1 (stereo not drawn) | – | 90.9% (inactive) | 2.55% (inactive) | 88.4% | 90.9% | -5.97% (inactive) | -1.11% (inactive) | 88.7% (inactive)
33 | Cc1ccccc1NS(=O)(=O)c1ccc(NC(=O)c2ccco2)cc1 | – | 89.2% (inactive) | -0.49% (inactive) | 89.7% | 89.2% | -2.34% (inactive) | -2.38% (inactive) | 90% (inactive)
34 | CCNc1oc(COc2cccc(C)c2)nc1C#N | – | 90.9% (inactive) | 13.8% (inactive) | 77.1% | 90.9% | -7.53% (inactive) | -10.3% (inactive) | 101% (inactive)
35 | CCCCn1c(SCc2cccnc2)nc2c1c(=O)n(C)c(=O)n2C | – | 92.8% (inactive) | 13.7% (inactive) | 79.2% | 92.8% | -7.76% (inactive) | -2.86% (inactive) | 121% (inactive)
36 | C=CCn1c(Br)nc2c1c(=O)[nH]c(=O)n2C | – | 85.1% (inactive) | 6.37% (inactive) | 78.7% | 85.1% | -6.93% (inactive) | 3.33% (inactive) | 97.7% (inactive)
37 | COc1ccc(OC)c(-c2nc3c(C)n[nH]c(=O)c3[nH]2)c1 | – | 69.5% (inactive) | -21.3% (inactive) | 90.7% | 69.5% | -6.13% (inactive) | -0.95% (inactive) | 79.1% (inactive)
38 | COc1cc2nc(N3CCN(C(=O)C4COc5ccccc5O4)CC3)nc(N)c2cc1OC (stereo not drawn) | 59% (inactive) | – | -15.4% (inactive) | 23.7% | 8.23% | -0.65% (inactive) | 6.83% (inactive) | –
39 | CCC(=O)Nc1ccc(NC(=O)CSc2nnnn2C(C)C)cc1 | – | 93% (inactive) | 3.14% (inactive) | 89.8% | 93% | -3.82% (inactive) | 4.13% (inactive) | 111% (inactive)
40 | CS(=O)(=O)Nc1ccc(C(=O)NCc2ccc3c(c2)OCO3)cc1 | – | 96.2% (inactive) | 0.675% (inactive) | 95.5% | 96.2% | -8.29% (inactive) | -1.9% (inactive) | 92.2% (inactive)
41 | CCSc1nnc(NC(=O)c2cc(C)oc2C)s1 | – | 99.7% (inactive) | 12.6% (inactive) | 87.1% | 99.7% | -3.55% (inactive) | 3.33% (inactive) | 85% (inactive)
42 | Cc1nc2cc(CO)ccc2n1C | – | 98.1% (inactive) | 9.13% (inactive) | 89% | 98.1% | -5.97% (inactive) | -1.9% (inactive) | 93.1% (inactive)
43 | Cc1cc(-n2c(C)cc(C(=O)CSc3nnnn3-c3ccc(Cl)cc3)c2C)no1 | 81.5% (inactive) | – | 4.86% (inactive) | 44.3% | 49.2% | -3.73% (inactive) | -5.56% (inactive) | –
